Assay outcomes (PubChem BioAssay)
HNF4A DNA FP: change in binding of human HNF4 alpha to DNA | HNF4a-FITC DNA binding, fluorescence polarization, 1 h | activity change, % at 10 µM | actives 0.3% (n = 360,000) | AID 1224865; in the data active means activity change above about 30%, passing the limit was not always enough
H9c2 protect: protects H9c2 cardiomyocytes from peroxide injury; H2O2 injury protection, ATPLite, 2 h; protection from H2O2 cell death, % at 20 µM; actives 0.63% (n = 360,000); AID 588492;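 active means compounds giving at least 50% protection of heart cells from peroxide-induced death in the single-dose screen, raw or plate-pattern-corrected value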;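 further: 0% = DMSO wells with peroxide and 100% = DMSO wells without peroxide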
Myeloid diff MLP: compounds promoting myeloid differentiation; AID 624256; calls only at 10 µM; ER-HoxA9 myeloid progenitors, lysozyme-GFP differentiation, flow cytometry; actives 1% (n = 360,000);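 active means normalized GFP-positive differentiation at or above the plate's own cutoff, the solvent-only control mean plus 3 SD; inconclusive means no clear call, values can overlap the other calls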;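 further: cells exposed to compound for four days before flow analysis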
DSG3 Ab inh: inhibitors of pemphigus antibody binding to human desmoglein-3 | binding (percent of control), % at 10 µM | actives 0.48% (n = 310,000) | P32926 | DSG3-coupled beads, scFv-anti-DSG3-GFP binding, flow cytometry; hits give low values;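 active means binding more than 3 SD below its plate's average and above zero; inconclusive means below that plate limit but binding exactly zero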;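 further: hits lower antibody fragment binding to DSG3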
Target sequence (P32926 whole entry, looked up, the tested form may be a part): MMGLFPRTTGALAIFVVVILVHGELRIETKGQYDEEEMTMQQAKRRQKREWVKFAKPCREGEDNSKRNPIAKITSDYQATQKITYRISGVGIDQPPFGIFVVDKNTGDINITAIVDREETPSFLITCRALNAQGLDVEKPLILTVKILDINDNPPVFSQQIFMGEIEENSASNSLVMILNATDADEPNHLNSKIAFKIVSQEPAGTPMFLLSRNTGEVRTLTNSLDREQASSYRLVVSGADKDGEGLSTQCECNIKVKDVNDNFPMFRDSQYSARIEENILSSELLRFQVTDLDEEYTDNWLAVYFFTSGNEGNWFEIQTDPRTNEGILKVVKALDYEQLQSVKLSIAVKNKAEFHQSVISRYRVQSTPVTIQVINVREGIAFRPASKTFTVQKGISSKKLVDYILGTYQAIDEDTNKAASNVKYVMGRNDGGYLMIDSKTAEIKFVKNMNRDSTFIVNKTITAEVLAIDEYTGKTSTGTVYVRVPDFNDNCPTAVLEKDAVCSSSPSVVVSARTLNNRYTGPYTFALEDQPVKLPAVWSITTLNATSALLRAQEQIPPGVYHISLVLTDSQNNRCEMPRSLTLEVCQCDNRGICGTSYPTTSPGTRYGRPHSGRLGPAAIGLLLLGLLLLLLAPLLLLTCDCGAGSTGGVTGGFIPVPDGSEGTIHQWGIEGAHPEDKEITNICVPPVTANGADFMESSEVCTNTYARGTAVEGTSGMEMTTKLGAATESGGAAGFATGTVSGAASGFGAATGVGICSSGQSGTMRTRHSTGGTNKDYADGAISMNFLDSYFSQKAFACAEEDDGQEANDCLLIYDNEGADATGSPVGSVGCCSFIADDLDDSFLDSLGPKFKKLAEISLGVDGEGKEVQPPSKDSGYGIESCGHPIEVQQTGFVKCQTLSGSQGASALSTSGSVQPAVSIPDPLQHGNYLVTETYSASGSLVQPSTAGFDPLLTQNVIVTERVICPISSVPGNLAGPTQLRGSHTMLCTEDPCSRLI
Exocytosis inh: blocks lytic granule exocytosis; TALL-104 LAMP-1 surface exposure, flow cytometry; cells stimulated with thapsigargin and PMA; inhibition, % at 10 µM; actives 0.66% (n = 360,000);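 active means inhibition above about 55%, limit read from the data; inconclusive means no clear call, values can overlap the other calls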
SENP1 inh: inhibitors of human SENP1 SUMO protease catalytic domain | Q9P0U3 | recombinant SENP1 catalytic domain, CyPet-SUMO1-YPet FRET cleavage | inhibition, % at 10 µM | actives 0.21% (n = 360,000);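 active means inhibition at least 30% at 10 µM, raw YFP signal under a set limit, fluorescence ratio 0.5 to 1.5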;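 further: 0% = enzyme with DMSO and 100% = no enzyme wells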
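Test system: human SENP1 catalytic domain; medium: Tris pH 8 buffer plus EDTA, NaCl, BME, BSA, NP40, catalase; incubation: 50 min reaction at room temperature; technique: FRET, CFP and YFP emission; controls: no-enzyme low control and enzyme-plus-DMSO high control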
Starred values were filed as active, the others as inactive; i = inactive; ? = inconclusive; nt = no result given; + = active, no number. The list is not random: actives were taken first. Their share in the collection is about 3%.

SMILES	HNF4A DNA FP	H9c2 protect	Myeloid diff MLP	DSG3 Ab inh	Exocytosis inh	SENP1 inh
COc1ccc(CCNC(=O)Cn2nnc(-c3cccs3)n2)cc1OC	3.9	-0.9	i	104.3	-1.9	0.8
C/C(=N\NC(=O)Cn1cc([N+](=O)[O-])cn1)c1ccco1	-3.3	2.8	i	110.1	-5.9	1.1
CCn1c(C)nc2cc(C(=O)N/N=C/c3cccc(OC)c3O)ccc21	0.2	46.1	i	99.8	-0.3	9.0
O=C(c1ccc(Cl)c(Cl)c1)c1cnc(Nc2ccccc2)s1	3.4	1.4	i	-24.9*	-1.1	-47.3
O=C(CSc1nnc(-c2ccccc2)n1C1CCCCC1)N1CCCC1	1.2	0.9	i	96.6	-1.5	1.5
COc1ccc(C2=CC(=O)C[C@H](c3ccc4c(c3)OCO4)C2)cc1	-1.4	-2.5	i	99.0	-1.3	2.5
COc1ccc(CC(=O)NNC(=O)COc2ccc(C)cc2)cc1S(=O)(=O)N1CCOCC1	-1.1	-1.9	i	103.2	1.6	-0.1
Cc1cc(Br)cn2c(Cc3ccccc3)c(-c3ccc(C#N)cc3)nc12	2.7	1.3	i	nt	-0.8	7.0
Cc1ccccc1Cn1c(=N)n(CC(=O)c2ccc([N+](=O)[O-])cc2)c2ccccc21	42.9*	-18.7	i	93.6	27.1	-20.2
COc1ccc(C(C)=O)cc1COC(=O)c1cc(C)nc2ccccc12	2.7	8.5	i	60.5*	-1.1	-1.2
CCn1cc(CNC(=O)C2CCC(=O)N(C3CCCCCC3)C2)cn1 (centres undefined)	-2.1	-1.8	i	105.1	0.5	1.7
Cc1ccc(-c2n[nH]c(=O)c3ccccc23)c(C)c1	-0.4	-4.8	i	108.3	-6.5	-0.4
Cc1nn(CC(C)C)c(Cl)c1C(=O)N(C)CC(=O)Nc1c(Cl)cccc1Cl	-0.6	4.0	+	99.3	-0.7	0.4
O=C(C=Cc1ccccc1)c1c[nH]c2ccccc2c1=O	-1.8	-3.6	?	83.4	4.9	-0.2
O=S(=O)(NCc1ccc(F)cc1)c1ccc(-n2cccn2)cc1	-0.1	-1.2	i	111.3	0.3	1.7
CCN1C(=O)/C(=C\c2ccncc2)SC1=S	0.1	5.6	i	94.9	-3.4	3.5
CCOC(=O)C1CCN(CC(=O)Nc2ccc(S(=O)(=O)N3CCC(C)CC3)cc2)CC1	-0.3	-11.8	i	95.2	-1.0	1.7
CC1CC(C)CN(C(=O)c2ccc(S(=O)(=O)N3CC(C)CC(C)C3)cc2)C1 (centres undefined)	0.7	-2.7	i	118.6	-5.0	-2.7
COc1cc(C2c3c(oc4ccccc4c3=O)C(=O)N2c2ccc(C)cn2)ccc1O (centres undefined)	5.2	63.4*	i	103.8	0.0	2.3
Cc1nc(NNC(=O)c2ccc(Cl)cc2Cl)cc(-c2ccccc2)n1	1.4	15.3	i	70.9*	4.3	2.8
O=C(CP(=O)(c1ccccc1)c1ccccc1)N/N=C/c1cc(Br)cc(Br)c1O	-0.6	70.7*	i	nt	-3.8	-25.8
CC(C)(C)NC(=O)CSc1nc2ccc(Nc3nc(N4CCOCC4)nc(N4CCOCC4)n3)cc2s1	6.7	91.2*	i	87.1	-7.5	-6.6
COc1ccc2[nH]c(C)c(CCNC(=S)Nc3cc(C)ccc3C)c2c1	3.2	-29.6	i	-16.5*	-1.2	3.0
Cc1ccc(-c2cc(-c3ccc(C)o3)nc(N)c2C#N)cc1	15.1	6.2	+	100.4	3.1	-0.8
O=C(COC(=O)Cc1n[nH]c(=O)c2ccccc12)NNC(=O)c1ccc(Br)cc1	-2.7	52.6*	i	103.8	8.1	1.0
SMILES	HNF4A DNA FP	H9c2 protect	Myeloid diff MLP	DSG3 Ab inh	Exocytosis inh	SENP1 inh
COc1ccc(CCNC(=O)CCOc2ccc(C)cc2)cc1OC	2.8	-5.2	i	101.8	-2.7	-0.6
COc1ccc(CCN(C)CCc2ccc(OC)c(OC)c2)cc1OC	-3.4	5.0	+	103.0	-3.5	2.3
CCOc1ccc(NC(=O)COc2ccc3c(c2)CCC3)cc1OC	3.5	-10.8	i	99.2	2.4	1.7
CCOc1ccc(NC(=O)CN(C)C(=O)c2cn(-c3ccccc3)nc2-c2cccs2)cc1OCC	1.5	17.6	i	101.2	45.4	-0.2
COc1cc(-c2cc(C(=O)Nc3ccccc3N3CCOCC3)c3ccccc3n2)cc(OC)c1OC	0.1	88.8*	i	109.2	-3.6	2.4
COc1ccc(-c2nn(-c3ccccc3)cc2C(=O)Nc2nccs2)cc1	-2.1	59.0*	i	98.7	0.5	2.2
CCOC(=O)C1C(=O)NC(SCC(=O)OC)=C(C#N)C1c1ccccc1OCC (centres undefined)	-1.1	72.0*	i	94.8	0.9	0.6
COc1cc(NC(=O)CN(c2ccc(C)cc2)S(=O)(=O)c2c(C)noc2C)cc(OC)c1	4.5	-4.2	i	110.7	29.7	-1.3
Cc1cc(C)nc(NCCC(=O)O)n1	1.8	5.8	i	103.4	-5.0	-34.5
CN1C(=CC=C2C=C(I)C(=O)C(I)=C2)C(C)(C)c2ccccc21	208.9	-14.2	i	58.9*	89.0*	10.5
COCCn1c(=NC(=O)c2ccc(S(=O)(=O)N3CCCc4ccccc43)cc2)sc2cc(S(C)(=O)=O)ccc21	0.5	14.0	+	84.9	-6.7	-1.0
Cc1nc2ncccn2c1-c1csc(NCc2ccco2)n1	-2.9	-0.2	+	nt	-2.7	2.8
Cc1ccc(C)c(N2CCN(C(=O)c3ccc4nc(-c5ccco5)c(-c5ccco5)nc4c3)CC2)c1	-22.4	4.1	i	69.4*	-4.4	-17.5
O=C(Nc1ccccc1)OCCc1ccccc1	-0.4	-3.8	i	nt	-5.4	0.5
O=C(CCC1CCCC1)NNC(=O)c1ccc(F)cc1	-1.8	-2.9	i	103.4	6.6	0.1
COc1ccc(C2=Nn3c(nnc3-c3ccccc3Cl)SC2)cc1OC1CCOC1 (centres undefined)	0.8	4.4	i	73.8*	5.3	1.4
C[C@@H]1CN([C@H](C)CO)S(=O)(=O)c2ccc(Br)cc2O[C@H]1CN(C)C(=O)C1CC1	-1.8	2.8	i	112.7	-1.5	-0.9
O=C(COC(=O)C1CCN(c2ccc(C(F)(F)F)cn2)CC1)NCc1cccc(Cl)c1	-1.4	-8.9	i	92.7	-7.5	-0.1
CC1(C)N=C(N)NC(Nc2cccc(Br)c2)=N1	-4.4	-1.4	i	101.9	-2.7	-0.1
CC1CCN(C(=O)Cn2nnc(-c3ccc([N+](=O)[O-])cc3)n2)CC1	5.0	1.1	i	99.2	-1.3	3.0
